# Source: ChEMBL document CHEMBL3421560, “Search for factors affecting antibacterial activity and toxicity of 1,2,4-triazole-ciprofloxacin hybrids” (Eur J Med Chem, 2015)
# Tests used:
# [1] = tested on: Staphylococcus aureus; test: Antimicrobial activity against methicillin-susceptible Staphylococcus aureus ATCC 25923 after 18 hrs by broth microdilution method; type: functional; details: ATCC 25923, 18 h
# [2] = tested on: Staphylococcus aureus; test: Antimicrobial activity against methicillin-susceptible Staphylococcus aureus ATCC 6538 after 18 hrs by broth microdilution method; type: functional; details: ATCC 6538, 18 h
# [3] = tested on: Staphylococcus aureus; test: Antimicrobial activity against Staphylococcus aureus Microbank 14001 after 18 hrs by broth microdilution method; type: functional; details: Microbank 14001, 18 h
# [4] = tested on: Staphylococcus epidermidis; test: Antimicrobial activity against Staphylococcus epidermidis ATCC 12228 after 18 hrs by broth microdilution method; type: functional; details: ATCC 12228, 18 h
# [5] = tested on: Bacillus subtilis; test: Antimicrobial activity against Bacillus subtilis […] after 18 hrs by broth microdilution method; type: functional
# [6] = tested on: Bacillus cereus; test: Antimicrobial activity against Bacillus cereus ATCC 10876 after 18 hrs by broth microdilution method; type: functional; details: ATCC 10876, 18 h
# [7] = tested on: Micrococcus luteus; test: Antimicrobial activity against Micrococcus luteus ATCC 10240 after 18 hrs by broth microdilution method; type: functional; details: ATCC 10240, 18 h
# [8] = tested on: Staphylococcus aureus; test: Ratio of MBC for methicillin-susceptible Staphylococcus aureus ATCC 25923 to MIC for methicillin-susceptible Staphylococcus aureus ATCC 25923; type: functional
# Method in brief: (§1)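 MBC taken as lowest concentration giving >99.9% CFU reduction of the initial inoculum; value is MBC divided by MIC for the same strain.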
# [9] = tested on: Staphylococcus aureus; test: Ratio of MBC for methicillin-susceptible Staphylococcus aureus ATCC 6538 to MIC for methicillin-susceptible Staphylococcus aureus ATCC 6538; type: functional; method in brief: as §1
# [10] = tested on: Staphylococcus aureus; test: Ratio of MBC for Staphylococcus aureus Microbank 14001 to MIC for Staphylococcus aureus Microbank 14001; type: functional; method in brief: as §1
# [11] = tested on: Escherichia coli; test: Antimicrobial activity against Escherichia coli ATCC 25922 after 18 hrs by broth microdilution method; type: functional; details: ATCC 25922, 18 h
# [12] = tested on: Klebsiella pneumoniae; test: Antimicrobial activity against Klebsiella pneumoniae ATCC 13883 after 18 hrs by broth microdilution method; type: functional; details: ATCC 13883, 18 h
# [13] = tested on: Proteus mirabilis; test: Antimicrobial activity against Proteus mirabilis ATCC 12453 after 18 hrs by broth microdilution method; type: functional; details: ATCC 12453, 18 h
# [14] = tested on: Pseudomonas aeruginosa; test: Antimicrobial activity against Pseudomonas aeruginosa ATCC 9027 after 18 hrs by broth microdilution method; type: functional; details: ATCC 9027, 18 h
# [15] = tested on: HEK293; test: Cytotoxicity against HEK293 cells after 72 hrs by MTT assay; type: cell-based; details: Homo sapiens, HEK293, 48 h; in the assay text read “48 hrs” for “72 hrs”
# Method in brief: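 HEK-293 (ATCC CRL-1573) in MEM with 10% FBS plus penicillin/streptomycin, seeded 3 x 10^5 cells/well, 24 h at 37 °C, 5% CO2. Treated with compounds diluted from 50 mg/mL DMSO stock into medium with 2% FBS for 48 h. Viability by MTT formazan readout; EC50 relative to control cells, mean ± SD of three independent experiments.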
Structure (SMILES),MIC [1] [µM],MIC [2] [µM],MIC [3] [µM],MIC [4] [µM],MIC [5] [µM],MIC [6] [µM],MIC [7] [µM],Ratio [8],Ratio [9],Ratio [10],MIC [11] [µM],MIC [12] [µM],MIC [13] [µM],MIC [14] [µM],EC50 [15] [µM]
O=C(O)c1cn(C2CC2)c2cc(N3CCN(Cn4nc(-c5ccccc5O)n(-c5ccccc5)c4=S)CC3)c(F)cc2c1=O,0.8,0.39,0.19,0.098,0.39,0.098,1.59,<=4,<=4,<=4,0.012,0.049,0.024,0.39,–
O=C(O)c1cn(C2CC2)c2cc(N3CCN(Cn4nc(-c5ccccc5O)n(Cc5ccccc5)c4=S)CC3)c(F)cc2c1=O,0.38,0.19,0.38,0.38,0.048,0.19,1.56,<=4,<=4,<=4,0.006,0.096,0.024,0.096,69.1
O=C(O)c1cn(C2CC2)c2cc(N3CCN(Cn4nc(-c5ccccc5O)n(-c5ccc(F)cc5)c4=S)CC3)c(F)cc2c1=O,1.55,0.38,0.19,0.38,0.19,0.19,3.09,<=4,<=4,<=4,0.011,0.048,0.024,0.095,–
O=C(O)c1cn(C2CC2)c2cc(N3CCN(Cn4nc(-c5ccccc5O)n(-c5ccc(Cl)cc5)c4=S)CC3)c(F)cc2c1=O,0.76,0.18,0.093,0.18,0.093,0.18,1.51,<=4,<=4,<=4,0.011,0.023,0.011,0.37,–
O=C(O)c1cn(C2CC2)c2cc(N3CCN(Cn4nc(-c5ccccc5O)n(Cc5ccc(Cl)cc5)c4=S)CC3)c(F)cc2c1=O,0.74,0.18,0.36,0.091,0.045,0.091,1.48,<=4,<=4,<=4,0.023,0.023,0.046,0.36,–
COc1ccc(-n2c(-c3ccccc3O)nn(CN3CCN(c4cc5c(cc4F)c(=O)c(C(=O)O)cn5C4CC4)CC3)c2=S)cc1,0.76,0.37,0.18,0.093,0.093,0.37,1.52,<=4,<=4,<=4,0.011,0.047,0.047,0.76,–
O=C(O)c1cn(C2CC2)c2cc(N3CCN(Cn4nc(-c5cccc(O)c5)n(-c5ccccc5)c4=S)CC3)c(F)cc2c1=O,0.8,0.39,0.39,0.19,0.098,0.19,1.6,<=4,<=4,<=4,0.012,0.049,0.024,0.19,140
O=C(O)c1cn(C2CC2)c2cc(N3CCN(Cn4nc(-c5cccc(O)c5)n(Cc5ccccc5)c4=S)CC3)c(F)cc2c1=O,0.38,0.19,0.19,0.096,0.048,0.096,1.56,<=4,<=4,<=4,0.006,0.048,0.012,0.19,–
